Article PMC10590554 (Drug Design, Development and Therapy, 2023)
Several values for one entry are separate records, joined by “and”; a condition that tells them apart may be missing. Equal values may be shown once. Read-outs that look alike come from different tables or passages of the source.

Assays:
[1] = assay type: in vivo, Sprague-Dawley rats; conditions: rats
In short: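 Male Sprague-Dawley rats (220–260 g), acclimatised one week, fasted 12 h with free water, n=7/group. Single dose of vehicle (0.5% CMC-Na), simvastatin 2 mg/kg or itraconazole 15 mg/kg, then erlotinib 12 mg/kg in 0.5% CMC-Na by oral gavage 30 min later. Tail-vein blood taken into heparin at 0–24 h; plasma assayed by UPLC-MS/MS with tinidazole IS. Mean ± SD; ANOVA with Dunnett; Tmax by Wilcoxon signed-rank.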

[2] = Stability of erlotinib in rat plasma; assay type: in vitro ADME; conditions: various storage conditions, QC 8 and 800 ng/mL
In short: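 Blank rat plasma spiked with erlotinib QC at 8 and 800 ng/mL, five replicates per level. Held at room temperature 4 h, at −80°C for 60 days, or through 3 freeze-thaw cycles; processed samples held 4°C 24 h. Acetonitrile-tinidazole protein precipitation, then UPLC-MS/MS against a 5–1000 ng/mL 1/x²-weighted curve. Accuracy taken as measured/theoretical concentration ×100%.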

[3] = after oral administration; cited from earlier work
CYP3A4 = conditions: human microsomes and cDNA expressed human CYP enzymes; cited from earlier work
[4] = cited from earlier work
[5] = with ketoconazole (CYP3A4 inhibitor); cited from earlier work
[6] = with flavoured water; cited from earlier work
[7] = co-administration with itraconazole; cited from earlier work
[8] = with itraconazole, humans; cited from earlier work
[9] = with itraconazole, rats; cited from earlier work
[10] = itraconazole group vs erlotinib alone group, P<0.05
[11] = itraconazole group vs erlotinib alone group, not significant
[12] = simvastatin group vs erlotinib alone group, P>0.05

SMILES: C#Cc1cccc(Nc2ncnc3cc(OCCOC)c(OCCOC)cc23)c1 [Erlotinib, erlotinib]
- increase of AUC ([1]; 15 mg/kg itraconazole with 12 mg/kg erlotinib vs erlotinib alone, P<0.05): 32.3%
- decrease of CL/F [1, 10]: ~24.24% and 24.2%
- increase of AUC0-t [1, 10]: approximately 32.32%
- increase of AUC0-∞ [1, 10]: ~32.29%
- increase of Cmax [1, 10]: ~33.54% and 33.5%
- decrease of Vz/F [1, 11]: approximately 19.30%
- increase of t1/2 [1, 11]: ~5.33%
- AUC0-t, fold higher than erlotinib alone group ([1]; itraconazole group, P<0.05): approximately 1.32 fold
- AUC0-∞, fold higher than erlotinib alone group ([1]; itraconazole group, P<0.05): approximately 1.32 fold
- Cmax, fold higher than erlotinib alone group ([1]; itraconazole group, P<0.05): ~1.34 fold
- decrease of CL/F [1, 12]: approximately 6.06%
- increase of AUC0-∞ [1, 12]: ~9.50%
- increase of Cmax [1, 12]: ~3.80%
- increase of Vz/F [1, 12]: ~1.16%
- increase of t1/2 [1, 12]: ~7.56%
- Accuracy over all stability conditions [2]: 87.56–112.17%
- eliminated via urine and feces route [3]: 91%
- share of metabolism by CYP3A4 (CYP3A4): 70%
- reduction of AUC of erlotinib ([4]; combined with tamoxifen vs single administration): 54%
- increase of AUC of erlotinib [5]: 86%
- increase of Cmax of erlotinib [5]: 102%
- increase of AUC of erlotinib [6]: 200%
- increase of Cmax of erlotinib [6]: 95%

SMILES: N#CC1(c2ccc(NC(=O)c3cccnc3NCc3ccncc3)cc2)CCCC1 [apatinib]
- reduction of CL/F of apatinib [7]: 40%

SMILES: CCc1nc(C(N)=O)c(Nc2ccc(N3CCC(N4CCN(C)CC4)CC3)c(OC)c2)nc1NC1CCOCC1 [gilteritinib]
- increase of exposure of gilteritinib [8]: 2.2 fold
- increase of exposure of gilteritinib [9]: 1.4 fold

SMILES: CC/C(=C(\c1ccccc1)c1ccc(OCCN(C)C)cc1)c1ccccc1 [tamoxifen]
- increase of Cmax of tamoxifen ([4]; combined with erlotinib vs single administration): 46%
